In the library only some 3.6% were active in any assay of this set; here they are far more common.
MITF act = increases MITF-driven TRPM1 promoter luciferase signal | AID 588334 | activation, % at 12.5 µM | SK-MEL-5 TRPM1-promoter luciferase, 24 h; % of positive control, neutral wells = 0 | 0.75% of 300,000 active;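 active = mean activation of at least 80% with every replicate also reaching 80%; inconclusive = mean reaches 80% but some replicate falls short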
Wnt act = activates Wnt/beta-catenin signaling in a reporter cell assay | activation, % at 9.35 µM | activator, plate reader | 1.2% of 300,000 active | AID 743398; in the data active = activation above about 30%, passing the limit was not always enough; inconclusive = no clear call, values can overlap the other calls
HSF1 activator = increases HSF-1 driven luciferase reporter signal; AID 504408; activation, % at 9 µM; NIH3T3-HGL HSF-1 luciferase reporter, MG132, 8 h; 100% = twice DMSO control signal; 1.7% of 300,000 active;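 active = mean replicate activation of at least 50% with a set share of replicates each reaching 50%; inconclusive = only one of those two conditions met; inactive = mean below 50% and too few replicates reaching it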
SR-BI uptake up = SR-BI HDL lipid transfer activation | 0.096% of 320,000 active | activation, % at 12.5 µM | AID 504775 | CHO ldlA[mSR-BI] cells, DiI-HDL uptake fluorescence, 3 h; 100 = double the neutral-control signal;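 active = mean replicate activation of at least 60% and every replicate at or above 60%; inconclusive = mean or all-replicate condition met, but not both; inactive = mean below 60% and not all replicates reaching 60%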
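Assay system: LDL receptor-deficient CHO ldlA cells overexpressing murine SR-BI / Medium: BSA-supplemented, HEPES-buffered Ham's F12, pH 7.4 / Probe or stimulus: DiI-labelled HDL at 10 µg/mL final / Timing: compound with DiI-HDL co-incubation, 3 h at 37 °C / Technique: bottom-read cell fluorescence after medium removal, ex 550/em 595 nm / Measure: HDL uptake via cellular fluorescence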
SR-BI DiI inh = inhibitors of mouse SR-BI mediated HDL lipid uptake; inhibition, % at 12.5 µM; ldlA[mSR-BI] CHO cells, DiI-HDL uptake fluorescence, 3 h; AID 488896; 0.96% of 320,000 active;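 active = mean replicate inhibition of at least 70% and a set share of replicates each scoring 70 or more; inconclusive = meets just one of the two criteria; inactive = fails both criteria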
Target sequence (Q61009 whole entry, looked up): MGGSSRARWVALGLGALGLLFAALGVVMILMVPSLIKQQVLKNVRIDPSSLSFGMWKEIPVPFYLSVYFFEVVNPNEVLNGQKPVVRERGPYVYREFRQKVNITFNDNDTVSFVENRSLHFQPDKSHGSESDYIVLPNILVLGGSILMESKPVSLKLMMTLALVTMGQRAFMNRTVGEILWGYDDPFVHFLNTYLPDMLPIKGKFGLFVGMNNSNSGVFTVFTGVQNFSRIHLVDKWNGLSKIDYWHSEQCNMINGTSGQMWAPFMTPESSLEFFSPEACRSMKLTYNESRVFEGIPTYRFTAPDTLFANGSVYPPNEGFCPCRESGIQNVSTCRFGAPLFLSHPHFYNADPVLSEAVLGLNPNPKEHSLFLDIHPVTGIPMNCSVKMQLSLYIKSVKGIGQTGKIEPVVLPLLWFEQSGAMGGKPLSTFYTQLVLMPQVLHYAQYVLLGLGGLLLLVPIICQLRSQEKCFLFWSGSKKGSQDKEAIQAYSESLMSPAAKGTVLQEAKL
Each line names hits and unclear results; the compound was inactive in the other large screens.

CS(=O)(=O)N(Cc1ccc(Cl)cc1)c1ccc(C(=O)NCCC2=CCCCC2)cc1	none (no result: Wnt act)
C=CCN1CC(COCCCC)Oc2ccc(Cl)cc2S1(=O)=O (configuration not stated)	none (no result: MITF act, HSF1 activator, SR-BI uptake up, SR-BI DiI inh)
Cc1ccccc1C(=O)N1CCN(c2ccc(NC(=O)c3ccccc3[N+](=O)[O-])cc2)CC1	SR-BI DiI inh 78
O=C(c1ccc(NS(=O)(=O)c2cccc([N+](=O)[O-])c2)cc1)N1CCCCCC1	none
CCCNS(=O)(=O)c1ccc(NC(=O)c2cccnc2)cc1	none
CC1CN=C(NS(=O)(=O)c2ccccc2)N1 (configuration not stated)	none (no result: MITF act, HSF1 activator, SR-BI uptake up, SR-BI DiI inh)
CCOC(=O)c1ccc(S(=O)(=O)N2CCC(C(=O)OCC)CC2)cc1	none
CC(=O)Nc1ccc(Nc2nc(-c3sc(NC(C)=O)nc3C)cs2)cc1	none (no result: MITF act)
CCN(CC)C(=O)C1CCN(Cc2cn(C)nc2-c2ccc(Oc3ccccc3)cc2)CC1	Wnt act 54.2
Clc1ccc(SCc2cn3ccccc3n2)cc1	MITF act inconclusive, HSF1 activator 78.0
O=C(NCc1ccccc1)[C@@H]1CCCN1C(=O)[C@H]1CCCN1C(=O)c1ccc(F)c(F)c1	none (no result: MITF act, HSF1 activator, SR-BI uptake up, SR-BI DiI inh)
CCCNC(=O)C1(C)CCCN(Cc2cccs2)C1 (configuration not stated)	none (no result: MITF act, HSF1 activator, SR-BI uptake up, SR-BI DiI inh)
COc1ccc(-c2cc(C(=O)N3CCCC3)no2)cc1	none
C(=C\c1ccccc1)/C=N/Nc1nc2ccccc2s1	MITF act 101.3, Wnt act inconclusive
N#CCCN(C(=O)COC(=O)c1ccc(S(=O)(=O)N2CCOCC2)cc1)c1ccccc1	none (no result: HSF1 activator)
CCOC(=O)C1=C[C@@H](c2ccccc2)N(S(=O)(=O)c2ccc(C)cc2)[C@H]1c1ccccc1Cl	none (no result: MITF act, HSF1 activator, SR-BI uptake up, SR-BI DiI inh)
CCOc1cccc(/C=C(/C#N)c2nc3ccccc3[nH]2)c1OCC(=O)O	none
COC(=O)CNC(=O)Cn1nc(C)c([N+](=O)[O-])c1C	Wnt act 38
O=C(O)COc1ccc2occ(C(=O)c3ccccc3)c2c1	none
N/C(=N\N=C\c1ccc(Br)o1)c1nonc1N	MITF act 118.2
Cc1ccc(N=Nc2ccc(O)c3ncccc23)cc1	HSF1 activator 123
Oc1ccc(-c2nc3ccc4ccccc4c3c3c2CCC3)cc1O	HSF1 activator 61
O=C(Cn1c(/C=C/c2ccccc2)nc2ccccc21)Nc1ccc(F)cc1	MITF act 85.3, HSF1 activator 56.8
COc1ccc(-c2csc(Nc3cccc(C)n3)n2)cc1C	Wnt act 37, HSF1 activator 98 (no result: MITF act)
O=C(Nc1nnc(-c2ccncc2)s1)C1CCCO1 (configuration not stated)	none (no result: Wnt act)
CC(C)(C)S(=O)(=O)/C(C#N)=C/c1cccn1S(=O)(=O)c1ccccc1	none (no result: MITF act, HSF1 activator, SR-BI uptake up, SR-BI DiI inh)
O=C(COC(=O)c1c(F)cccc1F)Nc1cccc(S(=O)(=O)N2CCCCC2)c1	none (no result: MITF act, HSF1 activator, SR-BI uptake up, SR-BI DiI inh)
O=C(Nc1nc2ccc(F)cc2s1)C1CCCO1 (configuration not stated)	MITF act 112 (no result: Wnt act)
O=C(C1CCC(C(=O)N2CCc3ccccc32)CC1)N1CCc2ccccc21 (configuration not stated)	SR-BI uptake up inconclusive (no result: Wnt act)
CC(C)[C@H](NS(=O)(=O)c1ccc(F)cc1F)C(=O)N1CCC[C@H]1C(=O)NCCc1ccccc1Cl	none (no result: MITF act, HSF1 activator, SR-BI uptake up, SR-BI DiI inh)
CCCCn1cnc2c(SCc3ccccc3F)nc(N)nc21	none (no result: HSF1 activator)
COc1cc(/C=C/C(=O)O)cc(S(=O)(=O)Nc2ccccc2C(=O)NCc2ccco2)c1OC	none (no result: HSF1 activator)
O=C(O)c1cc(N/N=C/c2ccc(N3CCOCC3)cc2)ccc1Cl	Wnt act 37 (no result: SR-BI uptake up, SR-BI DiI inh)
O=C(Cn1nnc2ccccc21)c1ccc(Cl)cc1	Wnt act 45 (no result: SR-BI uptake up, SR-BI DiI inh)
CC1(C)OC(=O)C2=C(CC(CCc3ccccc3)OC2c2cccc(C(F)(F)F)c2)O1 (configuration not stated)	none (no result: MITF act, HSF1 activator, SR-BI uptake up, SR-BI DiI inh)
CC(=O)Nc1nnc(SCc2ccc(F)cc2)s1	none
O=c1[nH]c(SCCOc2ccccc2F)nc2ccccc12	none
O=C(Nc1ccccn1)c1ccc(Cl)s1	MITF act 161.4
Cn1nc(C(C)(C)C)cc1C(=O)N1CCCC(c2cc(C(=O)NCc3ccccc3)no2)C1 (configuration not stated)	none (no result: MITF act, HSF1 activator, SR-BI uptake up, SR-BI DiI inh)
Cc1cc2nc3ccc(=[N+](C)C)cc-3sc2cc1N	HSF1 activator 57.8 (no result: Wnt act, SR-BI uptake up, SR-BI DiI inh)
COc1ccccc1Oc1ncnc2c1cnn2-c1ccccc1	MITF act 91
O=C(NCc1ccco1)/C(=C/c1ccc(C(F)(F)F)cc1)c1nc2ccccc2[nH]1	Wnt act 34.2
CN1CCCC(C)(C(=O)Nc2cccc(Oc3ccccc3)c2)C1 (configuration not stated)	none (no result: MITF act, HSF1 activator, SR-BI uptake up, SR-BI DiI inh)
CCOC(=O)/C(=N\Nc1ccc(OC)cc1)c1csc(Nc2ccccc2)n1	SR-BI DiI inh 99.4
C=CC(=O)Nc1cccc(Nc2nc(N[C@H]3CC[C@H](N(C)C)CC3)nc3c2ncn3C(C)C)c1	none (no result: Wnt act, HSF1 activator)
COC(=O)[C@@]12C[C@@H](CC(=O)N3CCOCC3)C(=O)N(Cc3ccc4c(c3)OCO4)C1=CCC(C)(C)C2	none (no result: MITF act, HSF1 activator, SR-BI uptake up, SR-BI DiI inh)
CC(C)(C)NC(=O)C1C(c2ccccc2)=Nc2ccccc2N1C(=O)c1ccc(C(F)(F)F)cc1 (configuration not stated)	none (no result: MITF act, HSF1 activator, SR-BI uptake up, SR-BI DiI inh)
CC(=O)Nc1cccc(-c2nc3ccc(NC(C)=O)cc3s2)c1	MITF act 90, Wnt act inconclusive
Clc1ccccc1-c1ncc2ccccn12	Wnt act 36, HSF1 activator 168
O=C(NCc1ccccn1)c1ccc(Cl)s1	none
COc1ccccc1OCCSc1nc2ccccc2c(=O)[nH]1	Wnt act 43.9
COc1cccc(/C=N/NC(=O)c2cc3c(OC)cccc3[nH]2)c1OC	none (no result: Wnt act, SR-BI uptake up, SR-BI DiI inh)
Cc1cn([C@H]2C[C@H](O)[C@@H](CNC=O)O2)c(=O)[nH]c1=O	none (no result: MITF act, HSF1 activator, SR-BI uptake up, SR-BI DiI inh)
CC1CCN(C2=NC(=O)/C(=C/c3ccccc3F)S2)CC1	none
Cc1nc2ccccc2n1S(=O)(=O)c1ccc(Br)cc1	SR-BI uptake up 65
COc1ccc(-c2cn3ccccc3n2)cc1OC	none
Cc1ccc(C(=O)OCC(=O)c2ccccc2)cc1	Wnt act 36
Oc1ccccc1OCc1nc2ccccc2s1	HSF1 activator 74.5 (no result: Wnt act)
CN(C(=O)c1ccc(Cl)cc1)c1ccc(OCC(=O)Nc2cc(C(=O)O)ccc2Cl)cc1	none (no result: MITF act, HSF1 activator, SR-BI uptake up, SR-BI DiI inh)
CC(C)C[C@@H](CN1CCC[C@H]1CN1C(=O)C(=O)NC[C@@H]1Cc1ccc(O)cc1)N1C[C@H](Cc2ccc(O)cc2)N(CCc2ccccc2)C(=O)C1=O	none (no result: MITF act, HSF1 activator, SR-BI uptake up, SR-BI DiI inh)
Cc1ccc(SCCN2CCN(C)CC2)cc1	HSF1 activator 57.9
O=C(N/N=C/c1ccc([N+](=O)[O-])o1)c1cn(-c2ccccc2)nc1-c1ccc(Cl)cc1	SR-BI DiI inh 111.9
COCC(=O)Nc1nnc(-c2ccc(C(C)(C)C)cc2)s1	MITF act 90.6
